Values after ≈ are worked out from the molar mass of the structure shown. Active and inactive are the calls of the source.
What was measured:
[1] = target: T1, DNA topoisomerase 2-alpha (Homo sapiens, UniProt P11388); test: Inhibition of topoisomerase 2alpha in human SW620 organoids transfected with VimPro-GFP reporter assessed as reversion of epithelial-mesenchymal transition by measuring reduction in vimentin expression at 10 uM after 72 hrs by Hoechst 33342 staining based GFP reporter gene assay
Method in brief: (§1)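 SW620 cells stably carrying VimPro-GFP or EcadPro-mCherry (puromycin selected) grown as organoids and dosed 72 h. Stained with 16 μM Hoechst 33342 for 1 h and imaged as 15 z-layers, 26.5 μm apart. Nuclei segmented and GFP- or mCherry-positive cells counted above background thresholds. Percent positive cells normalised to DMSO.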

[2] = AUC(0 to t) in CD-1 mouse at 50 mg/kg, ip by LC-MS/MS analysis; assay type: ADME, organism-based; conditions: in vivo
Method in brief: (§2)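 Female CD-1 mice, single IP injection at 50 mg/kg in 100% DMSO. Sampling from 0.25 to 24 h, three mice per time point (21 per compound). Heparinised blood was spun to plasma, mixed 1:1 with acidified acetonitrile (0.1% formic acid or 0.1% TFA depending on compound), centrifuged, then measured by LC-MS/MS.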

[3] = Half life of terminal disposition phase in CD-1 mouse at 50 mg/kg, ip by LC-MS/MS analysis; assay type: ADME, organism-based; conditions: in vivo, read-out: t1/2lambda (converted); method in brief: as §2
[4] = tested on: Mus musculus; test: Apparent volume of drug distribution in CD-1 mouse at 50 mg/kg, ip by LC-MS/MS analysis; assay type: ADME, organism-based; conditions: in vivo; method in brief: as §2
[5] = tested on: SW-620; test: Cytotoxicity against human SW620 organoids assessed as growth inhibition at 10 uM after 72 hrs by brightfield imaging of organoid volume
[6] = target: T1, DNA topoisomerase 2-alpha; test: Inhibition of human topoisomerase 2alpha mediated decatenation at 30 uM using kDNA as susbtrate preincubated for 20 mins followed by substrate and ATP addition and measured after 1 hr by ethidium bromide staining based gel electrophoresis method relative to control
Method in brief: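 Human TOP2A (3 U) preincubated 20 min at 37 °C with compound at 30 μM in 1.2% DMSO. Reaction started with 2 mM ATP and 35 ng kDNA and run 1 h at 37 °C. Products resolved on 0.8% agarose in TBE with 0.2 μg/mL ethidium bromide; decatenated bands compared with vehicle.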

[7] = Drug metabolism in CD-1 mouse active microsomes assessed as CYP450-mediated oxidative phase 1 metabolite formation measured within 30 mins by LC-MS/MS analysis; assay type: ADME; conditions: 0.5 h
[8] = Cmax in CD-1 mouse at 50 mg/kg, ip by LC-MS/MS analysis; assay type: ADME, organism-based; set-up: dose 50 mg/kg, route intraperitoneal; conditions: in vivo; method in brief: as §2
[9] = Metabolic stability in CD-1 mouse inactive microsomes incubated for 1 hr by LC-MS/MS analysis; assay type: ADME, Microsome
[10] = tested on: SW-620; test: Anticlonogenic activity against human SW620 cells assessed as loss of cancer stem cell stemness by measuring inhibition of colony formation at 10 uM incubated for 24 hrs followed by replating and measured after 7 days by clonogenic assay; assay type: functional, cell-based
[11] = Half life in CD-1 mouse microsomes measured up to 1 hr by LC-MS analysis; assay type: ADME, Microsome
Method in brief: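 Female CD-1 mouse liver microsomes (0.5 mg/mL), substrate 1 μg/mL and 1.5 mM NADPH in 0.1 M phosphate buffer pH 7.4 at 37 °C. Samples taken from 0 to 60 min and quenched with an equal volume of acetonitrile. Parent compound remaining measured by LC-MS/MS without internal standard.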

[12] = target: T1, DNA topoisomerase 2-alpha; test: Inhibition of topoisomerase 2alpha in human SW620 organoids transfected with VimPro-GFP reporter assessed as reversion of epithelial-mesenchymal transition by measuring reduction in vimentin expression up to 40 uM after 72 hrs by Hoechst 33342 staining based GFP reporter gene assay; method in brief: as §1
[13] = tested on: SW-620; test: Antiinvasive activity in human SW620 organoids transduced with NucLight-Red virus assessed as inhibition of cell invasion at 10 uM incubated for 72 hrs and measured after 72 hrs by matrigel based fluorescence analysis; assay type: functional
Method in brief: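 NucLight-Red-labelled SW620 organoids treated 72 h at 10 μM in 0.1% DMSO, then dissociated. 5,000 live cells per well seeded in 50% Matrigel in the upper chamber of a migration plate, 0.5% FBS above and 20% FBS below. Invading cells tracked by bottom-side fluorescence over days, six replicates per condition.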

[14] = target: T1, DNA topoisomerase 2-alpha; test: Inhibition of topoisomerase 2alpha in human SW620 organoids transfected with EcadPro-RFP reporter assessed as reversion of epithelial-mesenchymal transition by measuring increase in E-cadherin expression at 10 uM after 72 hrs by Hoechst 33342 staining based mCherryRFP reporter gene assay; method in brief: as §1
[15] = target: T1, DNA topoisomerase 2-alpha; test: Inhibition of topoisomerase 2alpha in human SW620 organoids transfected with EcadPro-RFP reporter assessed as reversion of epithelial-mesenchymal transition by measuring increase in E-cadherin expression up to 40 uM after 72 hrs by Hoechst 33342 staining based mCherryRFP reporter gene assay; method in brief: as §1
[16] = target: T1, DNA topoisomerase 2-alpha; test: Inhibition of topoisomerase 2alpha dependent TCF transcription in human SW620 organoids transduced with TOPflash luminescent reporter at 10 uM after 72 hrs by luciferase based TOPFlash reporter gene assay
[17] = Drug metabolism in CD-1 mouse active microsomes assessed as CYP450-mediated oxidative phase 1 metabolite formation by LC-MS/MS analysis
[18] = target: T1, DNA topoisomerase 2-alpha; test: Inhibition of topoisomerase 2alpha dependent TCF transcription in human SW620 organoids transduced with TOPflash luminescent reporter after 72 hrs by luciferase based TOPFlash reporter gene assay
Method in brief: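 SW620 cells stably carrying pCDH-TOPflash-luc grown as organoids: 5,000 cells per U-bottom well in phenol red-free RPMI with 5% FBS and 2% Matrigel, 72 h. Inhibitor then applied 72 h. One-Glo luciferase and CellTiter-Glo 3D added 1:1. Luciferase signal normalised to viability, then to DMSO controls.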

[19] = tested on: SW-620; test: Cytotoxicity against human SW620 organoids assessed as cell death with loss of membrane integrity after 72 hrs by CellTox Green assay; assay type: functional, cell-based; conditions: SW-620, 72 h
Method in brief: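 SW620 tumor organoids exposed 72 h to inhibitor over 0–40 μM together with CellTox Green Express (0.5X). Whole-well mean fluorescence imaged (ex 488, em 500–550 nm). Normalised to lysis buffer as 0% viability and 0.4% DMSO as 100% viability.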

[20] = Tmax in CD-1 mouse at 50 mg/kg, ip by LC-MS/MS analysis; assay type: ADME, organism-based; conditions: in vivo; method in brief: as §2
[21] = tested on: SW-620; test: Induction of early stage cell death in human SW620 organoids transfected with EcadPro-RFP reporter assessed as loss of RFP reporter activity at 40 uM at after 72 hrs by Hoechst 33342 staining based mCherryRFP reporter gene assay; conditions: sw-620, 72 h
[22] = Clearance in CD-1 mouse at 50 mg/kg, ip by LC-MS/MS analysis; assay type: ADME, organism-based; conditions: in vivo; method in brief: as §2
[23] = target: T1, DNA topoisomerase 2-alpha; test: Poison activity at topoisomerase 2alpha in human SW620 cells assessed as induction of DNA double stranded break by measuring gamma H2AX phosphorylation up to 40 uM after 6 hrs by Hoechst-33342 staining based immunofluorescence assay; assay type: cell-based
Method in brief: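 SW620 monolayers, 20,000 cells per well, treated with compound for 6 or 24 h. Fixed in 4% paraformaldehyde, then permeabilised and blocked. Stained with γ-H2AX antibody overnight at 4 °C, FITC secondary antibody, and Hoechst 33342, then imaged at 20x.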

[24] = tested on: SW-620; test: Induction of apoptosis in human SW620 organoids assessed as increase in cleaved caspase 3/7 level at 40 uM after 72 hrs by caspase-glo 3/7 luminescence assay relative to control; assay type: functional
Method in brief: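 SW620 cells, 2,000 per well in 384-well ultra-low attachment plates with 2% Matrigel, grown 72 h into organoids, then dosed 72 h. Caspase-Glo 3/7 reagent added 1:1 and shaken 30 min; luminescence read. Staurosporine served as positive control and 0.4% DMSO as negative control.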

[25] = Aqueous solubility of compound in PBS at 1 mg after 18 hrs by UV based analysis; assay type: physicochemical
Method in brief: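 Undissolved material removed by centrifugation at 5,000g for 45 min. UV absorption compared with a fully saturated 1-propanol solution; solubility derived by linear regression.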

T1 sequence (P11388 whole entry): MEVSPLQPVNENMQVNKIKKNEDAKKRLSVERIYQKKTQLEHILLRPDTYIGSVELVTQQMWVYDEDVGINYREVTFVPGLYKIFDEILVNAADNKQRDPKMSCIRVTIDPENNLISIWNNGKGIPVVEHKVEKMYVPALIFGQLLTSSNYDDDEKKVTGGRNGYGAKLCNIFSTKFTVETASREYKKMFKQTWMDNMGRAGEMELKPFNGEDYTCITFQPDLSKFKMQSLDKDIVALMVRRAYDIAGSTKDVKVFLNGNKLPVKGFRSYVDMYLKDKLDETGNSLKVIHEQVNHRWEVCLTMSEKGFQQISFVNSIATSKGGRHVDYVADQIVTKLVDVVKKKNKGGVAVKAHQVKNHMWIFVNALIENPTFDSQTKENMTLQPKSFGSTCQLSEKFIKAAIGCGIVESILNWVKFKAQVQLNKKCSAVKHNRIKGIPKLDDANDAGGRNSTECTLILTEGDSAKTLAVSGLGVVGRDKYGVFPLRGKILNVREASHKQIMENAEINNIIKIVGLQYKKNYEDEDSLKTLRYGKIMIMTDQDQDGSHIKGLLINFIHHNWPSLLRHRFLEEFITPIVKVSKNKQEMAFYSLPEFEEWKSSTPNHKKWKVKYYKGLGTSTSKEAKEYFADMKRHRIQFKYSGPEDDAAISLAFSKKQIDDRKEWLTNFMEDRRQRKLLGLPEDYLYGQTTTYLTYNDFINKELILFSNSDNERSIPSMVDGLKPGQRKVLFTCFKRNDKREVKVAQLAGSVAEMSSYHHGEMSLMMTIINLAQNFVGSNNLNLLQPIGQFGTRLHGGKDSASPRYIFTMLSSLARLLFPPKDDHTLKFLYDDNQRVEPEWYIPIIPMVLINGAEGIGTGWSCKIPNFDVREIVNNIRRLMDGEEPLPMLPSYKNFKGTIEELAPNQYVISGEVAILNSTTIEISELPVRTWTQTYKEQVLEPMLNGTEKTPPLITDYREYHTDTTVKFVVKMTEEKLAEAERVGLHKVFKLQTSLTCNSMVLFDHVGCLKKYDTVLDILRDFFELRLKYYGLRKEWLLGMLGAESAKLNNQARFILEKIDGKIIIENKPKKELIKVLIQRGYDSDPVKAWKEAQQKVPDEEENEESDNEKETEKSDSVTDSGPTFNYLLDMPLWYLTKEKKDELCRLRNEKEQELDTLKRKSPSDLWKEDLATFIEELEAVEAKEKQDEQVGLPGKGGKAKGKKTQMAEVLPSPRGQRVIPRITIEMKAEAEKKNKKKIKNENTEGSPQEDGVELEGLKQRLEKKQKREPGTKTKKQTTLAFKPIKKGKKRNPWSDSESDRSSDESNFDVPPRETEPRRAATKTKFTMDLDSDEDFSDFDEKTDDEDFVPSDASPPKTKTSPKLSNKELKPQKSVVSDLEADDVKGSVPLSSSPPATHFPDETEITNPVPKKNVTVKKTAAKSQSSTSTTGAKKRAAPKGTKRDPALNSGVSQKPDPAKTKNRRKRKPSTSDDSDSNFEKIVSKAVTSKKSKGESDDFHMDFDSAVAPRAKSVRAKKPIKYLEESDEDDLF

inhibition [1]: Active
AUC(0-t) [2]: 12500 ng·h/mL
half-life [3]: 118 min
Vz [4]: 10.9 L/kg
inhibition [6]: 99%
Drug metabolism [7]: Metabolite_Detected
Cmax [8]: 19000 ng/mL
Stability [9]: Stable
t1/2 [11]: 6.72 min
inhibition [12]: Active
inhibition [14]: Active
inhibition [15]: Active
inhibition [16]: Active
Drug metabolism [17]: Metabolite_Notdetected
IC50 [18]: 2400 nM
Tmax [20]: 15 min
CL/F [22]: 64.5 mL/min/kg
solubility thermodynamic at 18 h [25]: 450 µg/mL (≈ 1440 µM)
SMILES: CC(=O)Nc1ccc2c(-c3cc(F)ccc3O)ccnc2c1O
growth inhibition (GI) [5]: Active
inhibition [10]: Active
inhibition [13]: Active
EC50 [19]: > 30000 nM
Activity [21]: Active
Activity [23]: Not Active
Activity [24]: Active

From ChEMBL document CHEMBL4321838, “Drug Design Targeting T-Cell Factor-Driven Epithelial-Mesenchymal Transition as a Therapeutic Strategy for Colorectal Cancer” (J Med Chem, 2019)
